Assay results: ChEMBL document CHEMBL4257585, “Structure-Activity Relationships of Photoswitchable Diarylethene-Based β-Hairpin Peptides as Membranolytic Antimicrobial and Anticancer Agents” (J Med Chem, 2018)
≈ marks a conversion by molar mass, not a printed value.

Tests used:
Bacillus subtilis = test: Antimicrobial activity against Bacillus subtilis DSM 347 after 22 hrs by resazurin dye based spectrophotometry; format: functional; details: DSM 347, 22 h
Outline: (§1)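 2-fold broth microdilution in Mueller–Hinton medium; peptide stocks 1024 μg/mL in 50% ethanol. Exponential-phase cultures diluted to OD550 0.2, then 1:100 (B. subtilis) or 1:1000 (E. coli), giving 5 × 10^5 CFU/mL per well. Incubated 22 h, 37 °C, static; then resazurin (0.2 mg/mL solution) added for 2 h at 37 °C, read visually and spectrophotometrically. Tested in both photoforms.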

Escherichia coli = test: Antimicrobial activity against Escherichia coli DSM 1103 after 22 hrs by resazurin dye based spectrophotometry; format: functional; details: DSM 1103, 22 h; outline: as §1
[1] = Therapeutic index, ratio of HC50 for human RBC to MIC for Bacillus subtilis DSM 347; format: toxicity; details: human red blood cells versus Bacillus subtilis DSM 347
Outline: (§2)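 Ratio of HC50 (RBC) to HeLa IC50 or to MIC against B. subtilis or E. coli; values measured in mg/mL and recalculated to μM, 2-fold dilution without curve fitting, accuracy within a factor of 2.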

HeLa = test: Cytotoxicity against human HeLa cells assessed as reduction in cell viability after 24 hrs by MTT assay; format: functional, cell-based
Outline: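 HeLa cells seeded at about 5 × 10^4 cells/mL in DMEM with 10% FBS, 2 mM glutamine, gentamicin; 24 h adaptation (37 °C, 5% CO2), then 24 h peptide exposure. MTT 4 h, formazan in DMSO read at 570 nm. 2-fold series 256–0.5 (open) or 512–1 μg/mL (closed), four repetitions; IC50 extrapolated from killing curves. Closed form handled in dim light.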

[2] = Hemolytic activity against human RBC assessed as hemolysis after 30 mins by colorimetric method; format: ADME, cell-based, Erythrocyte; details: human red blood cells (erythrocytes)
Outline: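 Human erythrocytes washed twice in isotonic 172 mM Tris-HCl, pH 7.6; peptides dissolved in DMSO, diluted in buffer, two independent 10-step 2-fold series from 256 or 192 μg/mL. HC50 extrapolated as 50% hemolysis concentration.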

[3] = Therapeutic index, ratio of HC50 for human RBC to MIC for Escherichia coli DSM 1103; format: toxicity; details: human red blood cells versus Escherichia coli DSM 1103; outline: as §2
[4] = Selective ratio of HC50 for human RBC to IC50 for human HeLa cells; format: toxicity; details: human red blood cells versus HeLa cells; outline: as §2

| SMILES | MIC (Bacillus subtilis) [µM] | MIC (Escherichia coli) [µM] | selectivity ratio [1] | IC50 (HeLa) [µM] | HC50 at 0.5 h [2] [µM] | selectivity ratio [3] | selectivity ratio [4] |
| --- | --- | --- | --- | --- | --- | --- | --- |
| CC(C)C[C@@H]1NC(=O)[C@H](CCCCN)NC(=O)[C@H](C(C)C)NC(=O)C2=CC3=C4CCCC4=C4C=C(S[C@]4(C)[C@@]3(C)S2)C(=O)[C@H]2CCCN2C(=O)[C@H](C(C)C)NC(=O)[C@H](CCCCN)NC(=O)[C@H](C(C)C)NC(=O)[C@H](CC(C)C)NC(=O)[C@@H](CCCCN)NC(=O)[C@@H]2CCCN2C(=O)[C@@H](Cc2ccccc2)NC(=O)[C@H](C(C)C)NC(=O)[C@H](CCCCN)NC1=O | 2 (≈ 3.53 µg/mL) | 73 (≈ 129 µg/mL) | 7 | 18 | 14 | 0.2 | 0.8 |
| CC[C@H](C)[C@@H]1NC(=O)C2=CC3=C4CCCC4=C4C=C(S[C@]4(C)[C@@]3(C)S2)C(=O)[C@H]2CCCN2C(=O)[C@H]([C@@H](C)CC)NC(=O)[C@H](CCCN)NC(=O)[C@H](CC(C)C)NC(=O)[C@H](CC(C)C)N(C)C(=O)[C@@H](Cc2ccccc2)NC(=O)[C@H]([C@@H](C)CC)NC(=O)[C@H](CCCN)NC1=O | 3 (≈ 4.02 µg/mL) | 191 (≈ 256 µg/mL) | 9 | 25 | 27 | 0.1 | 1.1 |
| Cc1sc2cc1C1=C(CCC1)c1cc(sc1C)C(=O)[C@H]1CCCN1C(=O)[C@H](CC(C)C)NC(=O)[C@H](CCCN)NC(=O)[C@H](C(C)C)NC(=O)[C@@H]1CCCN1C(=O)[C@@H](Cc1ccccc1)NC(=O)[C@H](CC(C)C)NC(=O)[C@H](CCCN)NC(=O)[C@H](CCCN)NC2=O | 2 (≈ 2.59 µg/mL) | 25 (≈ 32.4 µg/mL) | 6 | 6 | 12 | 0.5 | 2 |
| Cc1sc2cc1C1=C(CCC1)c1cc(sc1C)C(=O)[C@H]1CCCN1C(=O)[C@H](C(C)C)NC(=O)[C@H](CCCN)NC(=O)[C@H](C(C)C)NC(=O)[C@@H]1CCCN1C(=O)[C@@H](Cc1ccccc1)NC(=O)[C@H](C(C)C)NC(=O)[C@H](CCCN)NC(=O)[C@H](CC(=O)NC(C)C)NC2=O | 3 (≈ 3.93 µg/mL) | 98 (≈ 128 µg/mL) | 51 | 66 | 153 | 1.6 | 2.3 |
| C[C@@H](O)[C@@H]1NC(=O)[C@H](C23CC4CC(CC(C4)C2)C3)NC(=O)[C@H](CCCN)NC(=O)[C@@H]2CCCN2C(=O)[C@@H](Cc2ccccc2)NC(=O)[C@H](CCCN)NC(=O)[C@H](C23CC4CC(CC(C4)C2)C3)NC(=O)[C@H](CCCN)NC(=O)C2=CC3=C4CCCC4=C4C=C(S[C@]4(C)[C@@]3(C)S2)C(=O)[C@H]2CCCN2C1=O | 2 (≈ 2.91 µg/mL) | 13 (≈ 18.9 µg/mL) | 6.5 | 11 | 13 | 0.1 | 1.2 |
| CC(C)NC(=O)C[C@@H]1NC(=O)C2=CC3=C4CCCC4=C4C=C(S[C@]4(C)[C@@]3(C)S2)C(=O)[C@H]2CCCN2C(=O)[C@H](C(C)C)NC(=O)[C@H](CCCN)NC(=O)[C@H](C(C)C)NC(=O)[C@@H]2CCCN2C(=O)[C@@H](Cc2ccccc2)NC(=O)[C@H](C(C)C)NC(=O)[C@H](CCCN)NC1=O | 49 (≈ 64.2 µg/mL) | 196 (≈ 257 µg/mL) | 7.8 | 196 | 391 | 2 | 2 |
| Cc1sc2cc1C1=C(CCC1)c1cc(sc1C)C(=O)[C@H]1CCCN1C(=O)[C@H](C(C)C)NC(=O)[C@H](CCCN)NC(=O)[C@H](C(C)C)NC(=O)[C@@H]1CCCN1C(=O)[C@@H](Cc1ccccc1)NC(=O)[C@H](C(C)C)NC(=O)[C@H](CCCN)NC(=O)[C@H]([C@H](O)C(C)C)NC2=O | 2 (≈ 2.57 µg/mL) | 100 (≈ 128 µg/mL) | 28 | 25 | 56 | 0.6 | 2.2 |
| Cc1sc2cc1C1=C(CCC1)c1cc(sc1C)C(=O)[C@H]1CCCN1C(=O)[C@H](C(C)C)NC(=O)[C@H](CCCCN)NC(=O)[C@H](C(C)C)NC(=O)[C@H](CC(C)C)NC(=O)[C@@H](CCCCN)NC(=O)[C@@H]1CCCN1C(=O)[C@@H](Cc1ccccc1)NC(=O)[C@H](C(C)C)NC(=O)[C@H](CCCCN)NC(=O)[C@H](CC(C)C)NC(=O)[C@H](CCCCN)NC(=O)[C@H](C(C)C)NC2=O | 1 (≈ 1.76 µg/mL) | 9 (≈ 15.9 µg/mL) | 1 | 3 | 1 | 0.1 | 0.3 |
| Cc1sc2cc1C1=C(CCC1)c1cc(sc1C)C(=O)[C@H]1CCCN1C(=O)[C@H]([C@@H](C)O)NC(=O)[C@H](C13CC4CC(CC(C4)C1)C3)NC(=O)[C@H](CCCN)NC(=O)[C@@H]1CCCN1C(=O)[C@@H](Cc1ccccc1)NC(=O)[C@H](CCCN)NC(=O)[C@H](C13CC4CC(CC(C4)C1)C3)NC(=O)[C@H](CCCN)NC2=O | 2 (≈ 2.91 µg/mL) | 25 (≈ 36.3 µg/mL) | 2 | 9 | 4 | 0.2 | 0.4 |
| CC(C)[C@@H]1NC(=O)C2=CC3=C4CCCC4=C4C=C(S[C@]4(C)[C@@]3(C)S2)C(=O)[C@H]2CCCN2C(=O)[C@H](C(C)C)NC(=O)[C@H](CCCN)N(C)C(=O)[C@H](C(C)C)NC(=O)[C@@H]2CCCN2C(=O)[C@@H](Cc2ccccc2)N(C)C(=O)[C@H](C(C)C)NC(=O)[C@H](CCCN)NC1=O | 6 (≈ 7.68 µg/mL) | 200 (≈ 256 µg/mL) | 32 | 100 | 192 | 1 | 1.9 |
| CC(C)C[C@@H]1NC(=O)[C@H](CCCCN)NC(=O)[C@H](C(C)C)NC(=O)C2=CC3=C4CCCC4=C4C=C(S[C@]4(C)[C@@]3(C)S2)C(=O)[C@H]2CCCN2C(=O)[C@H](CC(C)C)NC(=O)[C@H](CCCCN)NC(=O)[C@H](C(C)C)NC(=O)[C@H](CCCCN)NC(=O)[C@H](CC(C)C)NC(=O)[C@@H]2CCCN2C(=O)[C@@H](Cc2ccccc2)NC(=O)[C@H](C(C)C)NC(=O)[C@H](CCCCN)NC1=O | 1 (≈ 1.78 µg/mL) | 36 (≈ 64 µg/mL) | 37 | 28 | 37 | 1 | 1.3 |
| Cc1sc2cc1C1=C(CCC1)c1cc(sc1C)C(=O)[C@H]1CCCN1C(=O)[C@H](CCCCN)NC(=O)[C@H](CC(C)C)NC(=O)[C@H](CCCCN)NC(=O)[C@H](C(C)C)NC(=O)[C@@H]1CCCN1C(=O)[C@@H](Cc1ccccc1)NC(=O)[C@H](CC(C)C)NC(=O)[C@H](CCCCN)NC(=O)[C@H](C(C)C)NC(=O)[C@H](CCCCN)NC2=O | 1 (≈ 1.57 µg/mL) | 21 (≈ 32.9 µg/mL) | 4 | 41 | 4 | 0.2 | 0.1 |
| CC(C)C[C@@H]1NC(=O)[C@H](CCCCN)NC(=O)[C@H](C(C)C)NC(=O)C2=CC3=C4CCCC4=C4C=C(S[C@]4(C)[C@@]3(C)S2)C(=O)[C@H]2CCCN2C(=O)[C@H](CC(C)C)NC(=O)[C@H](CCCCN)NC(=O)[C@H](C(C)C)NC(=O)[C@H](CCCCN)NC(=O)[C@H](CC(C)C)NC(=O)[C@H](CCCCN)N(C)C(=O)[C@@H](Cc2ccccc2)NC(=O)[C@H](C(C)C)NC(=O)[C@H](CCCCN)NC1=O | 1 (≈ 1.82 µg/mL) | 9 (≈ 16.4 µg/mL) | 9 | 18 | 9 | 1 | 0.5 |
